One series deals with Aliivibrio fischeri. The experiment in a line: Microtox acute toxicity assay. It is filed as cell-based. Conditions: n=3, mean ± SD. Summed up: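 Aliivibrio fischeri bioluminescence assay, run in triplicate. A 2 mM stock was osmotically adjusted and then 1:1 serially diluted in Microtox diluent to 9 concentrations (3.5–889 μM). Diluent alone served as the toxicant-free control. Light output was read before mixing with bacteria and again at 5, 15 and 30 min. EC50 is the concentration halving bioluminescence relative to the control at each time point.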

The subject of series [1] is Zebrafish (Danio rerio) embryos. The series is described as follows: Zebrafish embryo developmental toxicity assay. The format is in vivo. Conditions: for Zebrafish mortality: 120 hpf. Summed up:
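Embryos with intact chorions were exposed from 6 to 120 hpf in embryo medium to 0.064–640 μM test compound. All wells contained 0.64% DMSO, and there were 32 embryos per concentration and control. Plates were kept at 28 °C in the dark. At 24 hpf, mortality, developmental delay, spontaneous movement and notochord were scored. At 120 hpf, mortality, edemas, morphological abnormalities, circulation, swim bladder and touch response were scored.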

Series [2] deals with H1299, a human lung cell line. The experiment in a line: xCELLigence Real-Time Cell Analysis. The format is cell-based. Conditions: read-out: xCELLigence IC50 72 h; H1299, 72 h, n=3, mean ± SD.
For series [3] the following is noted: Measured at pH 8; ref Palos Pacheco et al. [25]; cited from earlier work.
The test system of series [4] is H1299, a human lung cell line. The experiment in a line: MTS cytotoxicity assay. The format is cell-based. Conditions: read-out: MTS IC50 72 h; H1299, 72 h, mean ± SD, n = 2–7.
For series [5] the following is noted: laboratory settings; cited from earlier work.
Setting [6] is: read-out: Microtox EC50 5 min, 5 min exposure.
[7] abbreviates: read-out: Microtox EC50 15 min, 15 min exposure.
Setting [8] is: read-out: Microtox EC50 30 min, 30 min exposure.

Molecules are shown by their SMILES. Where two headings read alike, the source gives them in different places.

Turning to `CCCCCCCC(CC(=O)O)OC(=O)CC(CCCCCCC)O[C@@H]1O[C@@H](C)[C@H](O)[C@@H](O)[C@H]1O` (stereo partly drawn) [Rha-C10-C10 (R,R), rhamnosyl-β-hydroxydecanoyl-β-hydroxydecanoate], the EC50 (usually the concentration giving half of the maximal effect) stood at 78.7 ± 4 µM with Aliivibrio fischeri (setting [6]), 53.8 ± 3.3 µM in the series on Aliivibrio fischeri (setting [7]) and 47.3 ± 1.2 µM with Aliivibrio fischeri (setting [8]). In addition, the Zebrafish mortality result in series [1] (640 μM, n = 32, exposure from 6 to 120 hpf) was “not associated with mortality”. For the same molecule, in series [1] (0.064–640 μM, 24 and 120 hpf), the “Developmental effects (22 developmental endpoints)” value was “no developmental effects”. Moreover, the IC50 (in general, the point on the concentration scale where inhibition reaches its midpoint) in series [2] worked out at 122 ± 9.1 µM; in series [4] it was 129.7 ± 1.1 µM. For the same molecule, in series [3], the Area is reported as 119 ± 10 Å^2 molecule^−1. In series [3], the CMC is 270 ± 77 µM. Also, the “Minimum Surface Tension” value in series [3] is 28.1 ± 0.2 mN m^−1.
As for `CCCCCCCC(CC(=O)O)OC(=O)CC(CCCCCCC)O[C@@H]1O[C@@H](C)[C@H](O)[C@@H](O)[C@H]1O` (stereo partly drawn) [Rha-C10-C10 (S,S), rhamnosyl-β-hydroxydecanoyl-β-hydroxydecanoate], the EC50 with Aliivibrio fischeri (setting [6]) was found to be 64.3 ± 8.5 µM; with Aliivibrio fischeri (setting [7]), 42.6 ± 4.4 µM; in the series on Aliivibrio fischeri (setting [8]) it was 38.8 ± 3.7 µM. Further, the Zebrafish mortality in series [1] (6.4 μM, n = 32) amounted to 19%. In addition, the IC50 came to 108 ± 5.3 µM in series [2] and 125 ± 18.6 µM in series [4]. In addition, the Area in series [3] is 94 ± 8 Å^2 molecule^−1. For the same molecule, the CMC in series [3] was 201 ± 51 µM. The “Minimum Surface Tension” value in series [3] is on record as 29.5 ± 0.2 mN m^−1.
On to `CCCCCCCC(CC(=O)O)OC(=O)CC(CCCCCCC)O[C@@H]1O[C@@H](C)[C@H](O)[C@@H](O)[C@H]1O` (stereo partly drawn) [Rha-C10-C10 (S,R), rhamnosyl-β-hydroxydecanoyl-β-hydroxydecanoate], for which the values for the EC50 with Aliivibrio fischeri (setting [6]), with Aliivibrio fischeri (setting [7]) and in the series with Aliivibrio fischeri (setting [8]) were 61.9 ± 4.7 µM, 39.6 ± 2.9 µM and 36.6 ± 2.9 µM, respectively. Also, the values for the IC50 in series [2] and in series [4] were 111 ± 6.2 µM and 103 ± 31.9 µM, respectively. Besides, in series [3], the Area is listed as 105 ± 4 Å^2 molecule^−1. Besides, the CMC in series [3] was 180 ± 24 µM. Also, the “Minimum Surface Tension” value in series [3] is 28.5 ± 0.2 mN m^−1.
For the molecule `CCCCC(CC)COC(=O)CC(C(=O)OCC(CC)CCCC)S(=O)(=O)O` (stereo not shown) [bis-(2-ethylhexyl) sulfosuccinate (DOSS), bis-(2-ethylhexyl) sulfosuccinate], in series [5], the Biodegradability result is “biodegradable”.
